Results as given in ChEMBL document CHEMBL4382227, “Optimization and preclinical evaluation of novel histamine H3receptor ligands: Acetyl and propionyl phenoxyalkyl piperazine derivatives” (Bioorg Med Chem, 2018).
Active and inactive are the calls of the source. The rule behind the calls is not given here.

What was measured:
[1] = Metabolic stability in human liver microsomes assessed as parent compound remaining after 120 mins by UPLC analysis; assay type: ADME, Microsome; details: read-out: Stability
[2] = tested on: Rattus norvegicus; test: Protection against development of overweight in Wistar rat fed with palatable feed assessed as decrease in weight gain at 1 mg/kg, ip once daily for 14 days measured daily during compound dosing; assay type: functional, organism-based
Outline: (§1)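 Male Wistar rats (initial 160–180 g), housed in pairs, given palatable diet (peanuts, condensed milk, milk chocolate with hazelnuts, Greek cheese) and dosed i.p. once daily in the morning for 14 days in 1% Tween 80; controls were vehicle on palatable or standard diet. Food intake was recorded three times per week and body weight daily before dosing. Results are mean ± SEM, n = 6; two-way ANOVA with Bonferroni.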

[3] = tested on: HepG2; test: Cytotoxicity against human HepG2 cells assessed as decrease in cell viability at 10 to 100 uM by MTS assay relative to control; assay type: cell-based; details: hepg2, 100 µM
Outline: (§2)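 HepG2 hepatoma cells; viability read by MTS at 490 nm against untreated negative control. Doxorubicin and CCCP served as reference toxins. One-way ANOVA with Bonferroni.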

[4] = Toxicity in CD-1 mouse assessed as effect on spontaneous activity by measuring decrease in locomotor activity at 3 mg/kg, ip measured at 30 mins post dose for 20 mins; assay type: organism-based; details: in vivo
Outline: (§3)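 Male CD-1 mice (20–22 g) were placed in the activity cage immediately after i.p. dosing. Distance travelled was recorded from 30 min post-dose over 20 min. Groups had 6–8 animals.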

[5] = tested on: Rattus norvegicus; test: Protection against development of overweight in Wistar rat fed with palatable feed assessed as decrease in peritoneal fat at 3 mg/kg, ip once daily for 14 days measured on day 15; assay type: functional, organism-based
[6] = tested on: Rattus norvegicus; test: Protection against development of overweight in Wistar rat fed with preferantial feed assessed as decrease in weight gain at 3 mg/kg, ip once daily for 14 days measured daily during compound dosing; assay type: functional, organism-based; outline: as §1
[7] = tested on: Rattus norvegicus; test: Protection against hyperglycemia in Wistar rat fed with palatable feed assessed as decrease in plasma glucose level at 3 mg/kg, ip once daily for 14 days by spectrophotometric method; assay type: functional, organism-based
Outline: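 On day 15, plasma was taken from the left carotid artery 20 min after i.p. heparin (1000 j/rat) and thiopental (70 mg/kg b.w.), and peritoneal fat was weighed. Glucose was measured by an enzymatic colorimetric test read at 500 nm. Rats had been on palatable diet with daily i.p. dosing in 1% Tween 80 for 14 days.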

[8] = Toxicity in CD-1 mouse assessed as effect on spontaneous activity by measuring decrease in locomotor activity at 5 mg/kg, ip measured at 30 mins post dose for 20 mins; assay type: organism-based; details: in vivo; outline: as §3
[9] = tested on: Rattus norvegicus; test: Protection against development of overweight in Wistar rat fed with palatable feed assessed as weight gain at 3 mg/kg, ip once daily for 14 days measured on day 14 during compound dosing relative to control; assay type: functional; outline: as §1
[10] = tested on: Rattus norvegicus; test: Anorectic activity in Wistar rat fed with palatable diet assessed as reduction in amount of calories consumed at 3 mg/kg, ip once daily for 14 days; assay type: functional, organism-based; outline: as §1
[11] = Toxicity in Wistar rat fed with palatable diet assessed as effect on spontaneous activity by measuring induction of sedation at 3 mg/kg, ip for 13 days measured on day 1 and 13 at 24 hrs post dose; assay type: organism-based; details: in vivo
Outline: (§4)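 Wistar rats on palatable diet, housed in pairs in home cages, received daily i.p. dosing. Spontaneous activity was recorded by an RFID system for 24 h after dosing on days 1 and 13. Results are mean ± SEM, n = 6; multiple t-test.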

[12] = biological target: Histamine H3 receptor (Homo sapiens, UniProt Q9Y5N1); test: Displacement of [3H]N-alpha-methylhistamine from full length recombinant human H3R expressed in HEK293 cell membranes after 90 mins by beta scintillation counting method
Sequence of Histamine H3 receptor (Q9Y5N1 whole entry): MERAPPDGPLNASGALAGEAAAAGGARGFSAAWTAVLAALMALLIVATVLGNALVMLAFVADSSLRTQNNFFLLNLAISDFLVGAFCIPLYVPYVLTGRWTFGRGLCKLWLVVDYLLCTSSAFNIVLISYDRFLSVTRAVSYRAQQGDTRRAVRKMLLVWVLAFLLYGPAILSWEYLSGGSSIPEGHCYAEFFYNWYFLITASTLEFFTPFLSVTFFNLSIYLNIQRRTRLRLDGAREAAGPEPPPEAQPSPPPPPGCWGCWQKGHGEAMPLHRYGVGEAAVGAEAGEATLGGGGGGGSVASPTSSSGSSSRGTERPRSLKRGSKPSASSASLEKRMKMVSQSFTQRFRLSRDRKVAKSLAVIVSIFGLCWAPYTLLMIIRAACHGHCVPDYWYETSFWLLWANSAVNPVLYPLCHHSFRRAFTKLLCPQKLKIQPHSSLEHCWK
Outline: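 Frozen crude membranes from HEK-293 cells stably expressing full-length human H3R were incubated 90 min at RT with shaking, with [3H]Nα-methylhistamine (2 nM; KD 3.08 nM) and 5–11 concentrations of test compound between 0.01 nM and 10 μM. Nonspecific binding was defined with pitolisant 10 μM. Samples were filtered on PEI-treated GF/B filters and washed with ice-cold water. Ki was derived from IC50 by Cheng-Prusoff; ≥3 experiments, each in at least duplicate.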

[13] = tested on: Rattus norvegicus; test: Protection against development of overweight in Wistar rat fed with palatable feed assessed as weight gain at 3 mg/kg, ip once daily for 14 days measured on day 9 during compound dosing relative to control; assay type: functional; outline: as §1
[14] = tested on: HepG2; test: Induction of phospholipidosis in human HepG2 cells assessed as increase in number of cellular lysosomes at 50 uM after 72 hrs by LYSO-ID Red and Hoechst 33342 staining based fluorescence microscopic method; assay type: cell-based; details: hepg2, 72 h
[15] = Toxicity in Wistar rat fed with palatable diet assessed as effect on spontaneous activity by measuring induction of hyperlocomotion at 3 mg/kg, ip for 13 days measured on day 1 and 13 at 24 hrs post dose; assay type: organism-based; details: in vivo; outline: as §4
[16] = tested on: Rattus norvegicus; test: Protection against development of overweight in Wistar rat fed with palatable feed assessed as decrease in weight gain at 3 mg/kg, ip once daily for 14 days; assay type: functional, organism-based; outline: as §1
[17] = tested on: HepG2; test: Cytotoxicity against human HepG2 cells assessed as decrease in cell viability at 10 uM by MTS assay relative to control; assay type: cell-based; details: hepg2, 10 µM
Outline: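 HepG2 human hepatoma cells (ATCC HB-8065) were exposed to the test compound at concentrations that included 10 and 100 μM. Viability was read by the MTS assay at 490 nm absorbance and expressed relative to an untreated negative control. Doxorubicin and CCCP served as reference toxins. Significance was tested by one-way ANOVA with Bonferroni's comparison test.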

[18] = tested on: HepG2; test: Cytotoxicity against human HepG2 cells assessed as decrease in cell viability at 1 uM by MTS assay relative to control; assay type: cell-based; details: hepg2, 1 µM; outline: as §2

With CC(=O)c1ccc(OCCCN2CCN(c3ccncc3)CC2)cc1 the remaining at 2 h [1] was 91.3%, the Activity [2] was “inactive” and the Activity [3] was 10%. The Activity [4] was “Non-Toxic”, the Activity [5] was “Active” and the Activity [6] was “Active”. The Activity [7] was “Active”, the Activity [8] was “Toxic” and the Activity [9] was 7.89%. For the same compound, the Activity [10] was “Active”, the Activity [11] was “Non-Toxic” and the Ki [12] was 0.0102 µM. The Activity [13] was 8.64%, the Activity [14] was “Non-Toxic” and the Activity [15] was “Non-Toxic”.

In the case of CC(=O)c1ccc(OCCCN2CCN(c3cnccn3)CC2)cc1, the Ki [12] is reported as 2.32 µM.

For CC(=O)c1ccc(OCCCCN2CCN(c3ccccn3)CC2)cc1, the Ki [12] was 3.7 µM.

Compound CC(=O)c1ccc(OCCCN2CCN(c3cccnc3)CC2)cc1 has a Ki [12] of 0.499 µM.

CC(=O)c1ccc(OCCCCN2CCN(C(=O)C3CCCO3)CC2)cc1 (centres undefined) gave a Ki [12] of over 10 µM.

CCC(=O)c1ccc(OCCCN2CCN(c3cnccn3)CC2)cc1 gave a Ki [12] of 3.39 µM.

CC(=O)c1ccc(OCCCN2CCN(c3ncccn3)CC2)cc1 gave a Ki [12] of 2.45 µM.

In the case of CC(=O)N1CCN(c2ccc(OCC3COC(Cn4ccnc4)(c4ccc(Cl)cc4Cl)O3)cc2)CC1 (centres undefined) [KETOCONAZOLE], the Activity [14] is reported as “Toxic”.

For CCC(=O)c1ccc(OCCCN2CCN(c3ccncc3)CC2)cc1, the Activity [4] was “Non-Toxic”, the Activity [8] was “Toxic” and the Ki [12] was 0.0052 µM. For the same compound, the Activity [16] was “inactive”.

Compound CC(=O)c1ccc(OCCCN2CCN(C(=O)C3CCCO3)CC2)cc1 (centres undefined) has a Ki [12] of 4.89 µM.

Work on CC(=O)c1ccc(OCCCCN2CCN(c3ccncc3)CC2)cc1 yielded a Ki [12] of 0.115 µM.

For CCC(=O)c1ccc(OCCCCN2CCN(C(=O)C3CCCO3)CC2)cc1 (centres undefined), the Ki [12] was over 10 µM.

Work on CCC(=O)c1ccc(OCCCCN2CCN(c3ccncc3)CC2)cc1 yielded a Ki [12] of 0.0154 µM.

Compound N#CC(C#N)=NNc1cccc(Cl)c1 [CARBONYL CYANIDE M-CHLOROPHENYLHYDRAZONE] has an Activity [17] of over 50%.

Compound CC(=O)c1ccc(OCCCCN2CCN(c3cccnc3)CC2)cc1 has a Ki [12] of 0.908 µM.

For CC(=O)c1ccc(OCCCN2CCN(c3ccccn3)CC2)cc1, the Ki [12] was 0.315 µM.

CCC(=O)c1ccc(OCCCCN2CCN(c3cccnc3)CC2)cc1 showed a Ki [12] of 1.39 µM.

CCC(=O)c1ccc(OCCCN2CCN(c3cccnc3)CC2)cc1 showed a Ki [12] of 0.192 µM.

Compound COc1cccc2c1C(=O)c1c(O)c3c(c(O)c1C2=O)C[C@@](O)(C(=O)CO)C[C@@H]3O[C@H]1C[C@H](N)[C@H](O)[C@H](C)O1 [DOXORUBICIN] has an Activity [18] of over 50%.

Compound CCC(=O)c1ccc(OCCCCN2CCN(c3ccccn3)CC2)cc1 has a Ki [12] of 1.44 µM.

CC(=O)c1ccc(OCCCCN2CCN(c3ncccn3)CC2)cc1 showed a Ki [12] of 1.63 µM.

Compound CCC(=O)c1ccc(OCCCN2CCN(c3ccccn3)CC2)cc1 has a Ki [12] of 0.377 µM.

CCC(=O)c1ccc(OCCCCN2CCN(c3ncccn3)CC2)cc1 showed a Ki [12] of 3.63 µM.

In the case of CCC(=O)c1ccc(OCCCN2CCN(c3ncccn3)CC2)cc1, the Ki [12] is reported as 1.72 µM.

In the case of CCC(=O)c1ccc(OCCCN2CCN(C(=O)C3CCCO3)CC2)cc1 (centres undefined), the Ki [12] is reported as 1.39 µM.

With CCC(=O)c1ccc(OCCCCN2CCN(c3cnccn3)CC2)cc1 the Ki [12] was 4.04 µM.

CC(=O)c1ccc(OCCCCN2CCN(c3cnccn3)CC2)cc1 showed a Ki [12] of 1.23 µM.
